# Where “and” joins values, the source holds several entries; their conditions need not be identical. Equal values may be shown once.
# System: U2OS
# Assay: Multiplex assay against U2OS
# Format: toxicity, cell-based
# Conditions: human
# Outline: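 Cells were classed with CellPathfinder machine-learning gating, first as Hoechst high-intensity objects or normal cells, then (normal cells) as healthy, pyknosed or fragmented nuclei, and finally (pyknosed cells) as mitotic or apoptotic. Staining of live cells at seeding used Hoechst33342, BioTracker Green Microtubule Cytoskeleton Dye, MitoTracker Red and Annexin V Alexa Fluor 680, with imaging on a CQ1 microscope at 37°C and 5% CO2 after compound addition. Tubulin, mitochondrial-mass and membrane-permeability phenotypes are per cents of healthy-nucleus cells.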
# [1] = 12 h, 1 µM, compound concentration 1 uM
# [2] = 12 h, 10 µM, compound concentration 10 uM
# [3] = 24 h, 1 µM, compound concentration 1 uM
# [4] = 24 h, 10 µM, compound concentration 10 uM
# [5] = 48 h, 1 µM, compound concentration 1 uM
# [6] = 48 h, 10 µM, compound concentration 10 uM
smiles,measurement,setting,value
Cc1ccccc1C(=O)Nc1ccc(C(=O)N2CCCC(N(C)C)c3ccccc32)cc1.Cl (stereo unspecified),Population Apoptotic (%),[1],91% and 77%
same,Population Fragmented Nuclei (%),[1],20% and 14%
same,Population Healthy Nuclei (%),[1],70% and 79%
same,Population Hoechst High Intensity Objects (%),[1],1%
same,Population Membrane Permeable-Phenotype (%),[1],5% and 4%
same,Population Mitochondria Different-Phenotype (%),[1],3% and 5%
same,Population Mitotic Cells (%),[1],8% and 22%
same,Population Normal (%),[1],98%
same,Population Pyknosed Nuclei (%),[1],8% and 5%
same,Population Tubulin-Different-Phenotype (%),[1],4% and 1%
same,Total Cell Count,[1],282 and 157
same,Population Apoptotic (%),[2],59% and 56%
same,Population Fragmented Nuclei (%),[2],18%
same,Population Healthy Nuclei (%),[2],55% and 62%
same,Population Hoechst High Intensity Objects (%),[2],4% and 1%
same,Population Membrane Permeable-Phenotype (%),[2],14% and 15%
same,Population Mitochondria Different-Phenotype (%),[2],11% and 25%
same,Population Mitotic Cells (%),[2],40% and 43%
same,Population Normal (%),[2],95% and 98%
same,Population Pyknosed Nuclei (%),[2],25% and 19%
same,Population Tubulin-Different-Phenotype (%),[2],8% and 15%
same,Total Cell Count,[2],213 and 83
same,Population Apoptotic (%),[3],88% and 66%
same,Population Fragmented Nuclei (%),[3],18% and 13%
same,Population Healthy Nuclei (%),[3],70% and 77%
same,Population Hoechst High Intensity Objects (%),[3],0% and 1%
same,Population Membrane Permeable-Phenotype (%),[3],6% and 5%
same,Population Mitochondria Different-Phenotype (%),[3],3% and 4%
same,Population Mitotic Cells (%),[3],11% and 33%
same,Population Normal (%),[3],99% and 98%
same,Population Pyknosed Nuclei (%),[3],10% and 9%
same,Population Tubulin-Different-Phenotype (%),[3],4% and 3%
same,Total Cell Count,[3],333 and 192
same,Population Apoptotic (%),[4],71% and 46%
same,Population Fragmented Nuclei (%),[4],16% and 27%
same,Population Healthy Nuclei (%),[4],51% and 53%
same,Population Hoechst High Intensity Objects (%),[4],4% and 5%
same,Population Membrane Permeable-Phenotype (%),[4],16% and 18%
same,Population Mitochondria Different-Phenotype (%),[4],14% and 18%
same,Population Mitotic Cells (%),[4],28% and 53%
same,Population Normal (%),[4],95% and 94%
same,Population Pyknosed Nuclei (%),[4],31% and 18%
same,Population Tubulin-Different-Phenotype (%),[4],6% and 18%
same,Total Cell Count,[4],211 and 73
same,Population Apoptotic (%),[5],85% and 83%
same,Population Fragmented Nuclei (%),[5],14% and 15%
same,Population Healthy Nuclei (%),[5],71% and 72%
same,Population Hoechst High Intensity Objects (%),[5],1%
same,Population Membrane Permeable-Phenotype (%),[5],5% and 7%
same,Population Mitochondria Different-Phenotype (%),[5],3% and 5%
same,Population Mitotic Cells (%),[5],14% and 16%
same,Population Normal (%),[5],98%
same,Population Pyknosed Nuclei (%),[5],13% and 12%
same,Population Tubulin-Different-Phenotype (%),[5],3% and 4%
same,Total Cell Count,[5],414 and 248
same,Population Apoptotic (%),[6],71% and 84%
same,Population Fragmented Nuclei (%),[6],28%
same,Population Healthy Nuclei (%),[6],43% and 42%
same,Population Hoechst High Intensity Objects (%),[6],8%
same,Population Membrane Permeable-Phenotype (%),[6],17% and 11%
same,Population Mitotic Cells (%),[6],28% and 16%
same,Population Normal (%),[6],91%
same,Population Pyknosed Nuclei (%),[6],28% and 29%
same,Population Tubulin-Different-Phenotype (%),[6],7% and 13%
same,Total Cell Count,[6],206 and 93
COc1cc2nc(N3CCN(C(=O)c4ccco4)CC3)nc(N)c2cc1OC.Cl [PRAZOSIN HYDROCHLORIDE],Population Apoptotic (%),[1],88% and 94%
same,Population Fragmented Nuclei (%),[1],21% and 18%
same,Population Healthy Nuclei (%),[1],70% and 69%
same,Population Hoechst High Intensity Objects (%),[1],2% and 1%
same,Population Membrane Permeable-Phenotype (%),[1],4% and 5%
same,Population Mitochondria Different-Phenotype (%),[1],2% and 7%
same,Population Mitotic Cells (%),[1],11% and 5%
same,Population Normal (%),[1],97% and 98%
same,Population Pyknosed Nuclei (%),[1],7% and 12%
same,Population Tubulin-Different-Phenotype (%),[1],1% and 8%
same,Total Cell Count,[1],235 and 159
same,Population Apoptotic (%),[2],86% and 72%
same,Population Fragmented Nuclei (%),[2],25% and 15%
same,Population Healthy Nuclei (%),[2],67% and 74%
same,Population Hoechst High Intensity Objects (%),[2],3% and 0%
same,Population Membrane Permeable-Phenotype (%),[2],12% and 4%
same,Population Mitochondria Different-Phenotype (%),[2],2% and 5%
same,Population Mitotic Cells (%),[2],13% and 27%
same,Population Normal (%),[2],96% and 99%
same,Population Pyknosed Nuclei (%),[2],7% and 9%
same,Population Tubulin-Different-Phenotype (%),[2],6% and 7%
same,Total Cell Count,[2],216 and 114
same,Population Apoptotic (%),[3],95% and 100%
same,Population Fragmented Nuclei (%),[3],22% and 15%
same,Population Healthy Nuclei (%),[3],69% and 74%
same,Population Hoechst High Intensity Objects (%),[3],1% and 0%
same,Population Membrane Permeable-Phenotype (%),[3],8% and 10%
same,Population Mitochondria Different-Phenotype (%),[3],2% and 5%
same,Population Mitotic Cells (%),[3],4% and 0%
same,Population Normal (%),[3],98% and 100%
same,Population Pyknosed Nuclei (%),[3],7% and 10%
same,Population Tubulin-Different-Phenotype (%),[3],4% and 9%
same,Total Cell Count,[3],273 and 188
same,Population Apoptotic (%),[4],78% and 85%
same,Population Fragmented Nuclei (%),[4],23% and 13%
same,Population Healthy Nuclei (%),[4],68% and 71%
same,Population Hoechst High Intensity Objects (%),[4],2% and 1%
same,Population Membrane Permeable-Phenotype (%),[4],8% and 7%
same,Population Mitochondria Different-Phenotype (%),[4],6% and 5%
same,Population Mitotic Cells (%),[4],21% and 14%
same,Population Normal (%),[4],97% and 98%
same,Population Pyknosed Nuclei (%),[4],7% and 15%
same,Population Tubulin-Different-Phenotype (%),[4],6% and 4%
same,Total Cell Count,[4],244 and 138
same,Population Apoptotic (%),[5],94% and 100%
same,Population Fragmented Nuclei (%),[5],16% and 15%
same,Population Healthy Nuclei (%),[5],74% and 77%
same,Population Hoechst High Intensity Objects (%),[5],2% and 1%
same,Population Membrane Permeable-Phenotype (%),[5],6% and 7%
same,Population Mitochondria Different-Phenotype (%),[5],2% and 7%
same,Population Mitotic Cells (%),[5],5% and 0%
same,Population Normal (%),[5],97% and 98%
same,Population Pyknosed Nuclei (%),[5],9% and 7%
same,Population Tubulin-Different-Phenotype (%),[5],2% and 5%
same,Total Cell Count,[5],388 and 266
same,Population Apoptotic (%),[6],96% and 94%
same,Population Fragmented Nuclei (%),[6],20% and 15%
same,Population Healthy Nuclei (%),[6],71% and 76%
same,Population Hoechst High Intensity Objects (%),[6],1% and 2%
same,Population Membrane Permeable-Phenotype (%),[6],5%
same,Population Mitochondria Different-Phenotype (%),[6],2% and 6%
same,Population Mitotic Cells (%),[6],3% and 5%
same,Population Normal (%),[6],98% and 97%
same,Population Pyknosed Nuclei (%),[6],8%
same,Population Tubulin-Different-Phenotype (%),[6],3%
same,Total Cell Count,[6],341 and 208

# Source: ChEMBL document CHEMBL5724801, “EUbOPEN Chemogenomics Library - Multiplex” (2024)
